Experiments:
[1] = target: Platelet-derived growth factor receptor (Homo sapiens, UniProt P09619+P16234); assay: Antitumor activity measured by the inhibition of platelet-derived growth factor receptor autophosphorylation in intact Swiss 3T3 cells; format: cell-based
Procedure, shortened: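 Quiescent Swiss 3T3 fibroblasts moved to serum-free DMEM and exposed to compound in DMSO (final 1%) for 2 h. They were then stimulated with 100 ng/mL human recombinant PDGF-BB for 10 min at room temperature and lysed. Autophosphorylation was read by immunoblotting. Four to eight concentrations were tested across 2 orders of magnitude, and IC50 came from curve fitting over three independent experiments.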

[2] = target: T1, Beta-adrenergic receptor kinase 1 (Homo sapiens, UniProt P25098); assay: Inhibition of G-protein coupled receptor kinase 2 (GRK2) in vitro phosphorylation
T1 sequence (P25098 whole entry): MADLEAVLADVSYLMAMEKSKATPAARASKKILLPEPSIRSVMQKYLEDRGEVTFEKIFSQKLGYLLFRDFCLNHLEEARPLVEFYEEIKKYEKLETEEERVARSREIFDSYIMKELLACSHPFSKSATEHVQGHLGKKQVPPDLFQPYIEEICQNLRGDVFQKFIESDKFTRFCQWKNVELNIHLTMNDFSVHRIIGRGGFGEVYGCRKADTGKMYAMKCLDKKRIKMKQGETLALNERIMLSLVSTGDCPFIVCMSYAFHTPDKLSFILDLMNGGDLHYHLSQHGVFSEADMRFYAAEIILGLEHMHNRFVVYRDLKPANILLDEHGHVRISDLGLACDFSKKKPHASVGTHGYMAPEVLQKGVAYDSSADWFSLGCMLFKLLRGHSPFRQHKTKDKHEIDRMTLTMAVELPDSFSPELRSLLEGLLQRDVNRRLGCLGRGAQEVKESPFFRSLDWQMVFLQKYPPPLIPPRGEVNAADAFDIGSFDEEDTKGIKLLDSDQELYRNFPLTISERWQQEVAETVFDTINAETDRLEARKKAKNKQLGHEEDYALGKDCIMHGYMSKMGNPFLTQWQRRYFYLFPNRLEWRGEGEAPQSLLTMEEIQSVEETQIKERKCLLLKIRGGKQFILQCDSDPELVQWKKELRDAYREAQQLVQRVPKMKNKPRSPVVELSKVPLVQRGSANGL
Procedure, shortened: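 GRK2 was assayed in vitro using lysates of GRK2-overexpressing 293 cells as the kinase source. Rhodopsin purified from bovine rod outer segments served as substrate.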

[3] = target: T2, Platelet-derived growth factor receptor beta (Homo sapiens, UniProt P09619); assay: Inhibition of Platelet-derived growth factor receptor beta kinase activity in Sf9-expressed GST-fusion protein
Procedure, shortened: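 A constitutively active GST fusion of the PDGFβ-receptor cytoplasmic domain was expressed in Sf9 cells. The isolated fusion protein was tested in an in vitro autophosphorylation assay at 10 µM ATP.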

[4] = target: Fibroblast growth factor receptor 1 (Homo sapiens, UniProt P11362); assay: Inhibition of Fibroblast growth factor receptor 1 autophosphorylation in PAE cells; format: cell-based, Sus scrofa
[5] = target: T2, Platelet-derived growth factor receptor beta; assay: Inhibition of Platelet-derived growth factor receptor beta autophosphorylation in PAE cells; format: cell-based, Sus scrofa
Procedure, shortened: (§1)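 Porcine aortic endothelial cells expressing human PDGF α- or β-receptor were used. Receptor autophosphorylation in the intact cells was read by immunoblotting.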

[6] = target: Proto-oncogene tyrosine-protein kinase Src (Homo sapiens, UniProt P12931); assay: Inhibition of Src protein tyrosine kinase
Procedure, shortened: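 Src-dependent tyrosine phosphorylation was measured in intact src-transformed NIH3T3 fibroblasts, with immunoblot read-out.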

[7] = target: Platelet-derived growth factor receptor alpha (Homo sapiens, UniProt P16234); assay: Inhibition of Platelet-derived growth factor receptor alpha autophosphorylation in PAE cells; format: cell-based, Sus scrofa; procedure, shortened: as §1
[8] = target: Epidermal growth factor receptor (Homo sapiens, UniProt P00533); assay: Inhibition of Epidermal growth factor receptor autophosphorylation in A431 cells; format: cell-based, A-431
Procedure, shortened: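 A431 cells, starved overnight in serum-free medium, were exposed to compound for 2 h and then stimulated with 100 ng/mL EGF for 10 min. Cells were extracted in lysis buffer (Hepes pH 7.5, 1% Triton), and EGFR tyrosine autophosphorylation was read by immunoblotting.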

[9] = Inhibition of Protein kinase C isoforms epsilon and iota in vitro phosphorylation
Procedure, shortened: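 RGS-His6-tagged PKC isoforms were expressed transiently in COS-7 cells and purified from lysate on Ni-NTA, with imidazole elution. Reactions ran 10 min at 30 °C, and phosphocellulose-bound radioactivity was counted.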

[10] = target: T2, Platelet-derived growth factor receptor beta; assay: Inhibition of purified Platelet-derived growth factor receptor beta kinase activity
Procedure, shortened: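 PDGFβ-receptor kinase was purified from membranes of a receptor-overexpressing cell line. Inhibition was tested in an in vitro autophosphorylation assay at 10 µM ATP.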

[11] = target: T3, Protein kinase C epsilon type (Homo sapiens, UniProt Q02156); assay: Inhibition of His-tagged Protein kinase C epsilon over-expressed in COS7 cells; format: cell-based, COS-7
T3 sequence (Q02156 whole entry): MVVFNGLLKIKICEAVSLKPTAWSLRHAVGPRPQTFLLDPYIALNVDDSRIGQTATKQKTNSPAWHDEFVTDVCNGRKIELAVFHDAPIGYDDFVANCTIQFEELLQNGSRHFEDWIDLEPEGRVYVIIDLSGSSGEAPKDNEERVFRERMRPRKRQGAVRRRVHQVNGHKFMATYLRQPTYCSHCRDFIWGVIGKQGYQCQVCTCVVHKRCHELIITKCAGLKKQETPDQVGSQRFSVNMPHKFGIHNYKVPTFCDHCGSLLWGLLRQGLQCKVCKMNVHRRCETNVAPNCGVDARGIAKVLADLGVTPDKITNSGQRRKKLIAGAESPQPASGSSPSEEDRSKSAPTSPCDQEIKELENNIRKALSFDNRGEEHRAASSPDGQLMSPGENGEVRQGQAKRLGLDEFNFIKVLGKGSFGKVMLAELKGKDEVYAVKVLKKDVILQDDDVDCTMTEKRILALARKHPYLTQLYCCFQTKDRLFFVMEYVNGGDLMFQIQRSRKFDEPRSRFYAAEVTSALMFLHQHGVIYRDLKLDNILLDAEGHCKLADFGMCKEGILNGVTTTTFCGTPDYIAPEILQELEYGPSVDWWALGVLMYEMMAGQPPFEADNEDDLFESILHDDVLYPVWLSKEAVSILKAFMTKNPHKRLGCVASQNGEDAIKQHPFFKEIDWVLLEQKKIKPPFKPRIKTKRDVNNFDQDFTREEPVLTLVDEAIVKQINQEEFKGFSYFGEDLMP
Procedure, shortened: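 RGS-His6-tagged PKC was transiently expressed in COS-7 cells, purified on Ni-NTA agarose and eluted with 500 mM imidazole. Reactions ran 10 min at 30 °C; phosphocellulose binding and scintillation counting gave the read-out.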

T2 sequence (P09619 whole entry, the tested form may be a part): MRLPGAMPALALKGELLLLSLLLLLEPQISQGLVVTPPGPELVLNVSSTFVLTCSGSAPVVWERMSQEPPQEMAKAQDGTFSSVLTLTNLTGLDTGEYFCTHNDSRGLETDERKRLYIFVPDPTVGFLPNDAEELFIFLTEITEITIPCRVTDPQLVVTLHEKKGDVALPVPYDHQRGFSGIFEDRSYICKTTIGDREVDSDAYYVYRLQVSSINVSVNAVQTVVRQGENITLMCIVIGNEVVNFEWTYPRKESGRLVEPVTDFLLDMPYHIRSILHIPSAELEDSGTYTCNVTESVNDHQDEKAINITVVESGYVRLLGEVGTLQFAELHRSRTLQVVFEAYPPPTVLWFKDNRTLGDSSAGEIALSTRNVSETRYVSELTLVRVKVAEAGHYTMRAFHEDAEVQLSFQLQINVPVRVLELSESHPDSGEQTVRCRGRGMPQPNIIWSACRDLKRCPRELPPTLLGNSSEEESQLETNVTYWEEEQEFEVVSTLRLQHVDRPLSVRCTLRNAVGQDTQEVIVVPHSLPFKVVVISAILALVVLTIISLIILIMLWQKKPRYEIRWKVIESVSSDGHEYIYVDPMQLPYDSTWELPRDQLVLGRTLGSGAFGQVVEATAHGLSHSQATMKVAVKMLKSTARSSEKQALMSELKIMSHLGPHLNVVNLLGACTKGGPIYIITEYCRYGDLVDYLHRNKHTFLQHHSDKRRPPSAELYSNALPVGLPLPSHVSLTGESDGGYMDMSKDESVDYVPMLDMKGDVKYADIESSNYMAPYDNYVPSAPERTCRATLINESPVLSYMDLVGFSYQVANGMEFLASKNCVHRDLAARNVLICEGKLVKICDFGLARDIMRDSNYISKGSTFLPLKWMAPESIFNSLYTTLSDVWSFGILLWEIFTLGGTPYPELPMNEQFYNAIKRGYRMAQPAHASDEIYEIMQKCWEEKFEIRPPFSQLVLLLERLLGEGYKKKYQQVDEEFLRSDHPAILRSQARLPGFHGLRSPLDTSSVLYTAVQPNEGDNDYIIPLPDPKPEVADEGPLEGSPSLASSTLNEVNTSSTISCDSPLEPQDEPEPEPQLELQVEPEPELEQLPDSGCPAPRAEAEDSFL
Sequence of Platelet-derived growth factor receptor alpha (P16234 whole entry): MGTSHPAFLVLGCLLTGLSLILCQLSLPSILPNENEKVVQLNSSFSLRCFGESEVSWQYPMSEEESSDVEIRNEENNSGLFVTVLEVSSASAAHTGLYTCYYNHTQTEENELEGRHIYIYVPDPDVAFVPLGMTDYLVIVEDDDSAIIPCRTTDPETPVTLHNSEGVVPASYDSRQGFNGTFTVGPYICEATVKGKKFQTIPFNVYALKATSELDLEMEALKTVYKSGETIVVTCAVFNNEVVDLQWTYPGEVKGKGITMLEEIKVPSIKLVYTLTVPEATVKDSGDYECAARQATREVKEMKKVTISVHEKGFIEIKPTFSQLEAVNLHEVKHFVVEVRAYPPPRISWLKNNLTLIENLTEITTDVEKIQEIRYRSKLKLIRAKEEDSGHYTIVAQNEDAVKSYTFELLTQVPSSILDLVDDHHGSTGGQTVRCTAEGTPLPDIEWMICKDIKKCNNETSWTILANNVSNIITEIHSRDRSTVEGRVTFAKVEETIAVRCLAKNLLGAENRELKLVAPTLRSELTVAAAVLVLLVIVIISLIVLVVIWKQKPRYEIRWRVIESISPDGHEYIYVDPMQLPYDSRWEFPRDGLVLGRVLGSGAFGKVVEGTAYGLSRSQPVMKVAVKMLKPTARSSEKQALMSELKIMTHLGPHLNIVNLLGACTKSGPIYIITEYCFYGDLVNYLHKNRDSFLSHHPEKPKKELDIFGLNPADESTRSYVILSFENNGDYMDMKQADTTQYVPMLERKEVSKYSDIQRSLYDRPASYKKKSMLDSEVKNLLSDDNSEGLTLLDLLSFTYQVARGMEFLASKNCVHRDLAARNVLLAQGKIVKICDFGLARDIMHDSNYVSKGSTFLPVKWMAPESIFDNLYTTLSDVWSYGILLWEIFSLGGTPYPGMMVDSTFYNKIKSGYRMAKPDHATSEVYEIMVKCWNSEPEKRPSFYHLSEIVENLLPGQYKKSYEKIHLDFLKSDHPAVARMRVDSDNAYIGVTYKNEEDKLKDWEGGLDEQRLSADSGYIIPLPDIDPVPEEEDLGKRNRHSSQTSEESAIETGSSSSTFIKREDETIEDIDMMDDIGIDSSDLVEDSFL
Sequence of Epidermal growth factor receptor (P00533 whole entry): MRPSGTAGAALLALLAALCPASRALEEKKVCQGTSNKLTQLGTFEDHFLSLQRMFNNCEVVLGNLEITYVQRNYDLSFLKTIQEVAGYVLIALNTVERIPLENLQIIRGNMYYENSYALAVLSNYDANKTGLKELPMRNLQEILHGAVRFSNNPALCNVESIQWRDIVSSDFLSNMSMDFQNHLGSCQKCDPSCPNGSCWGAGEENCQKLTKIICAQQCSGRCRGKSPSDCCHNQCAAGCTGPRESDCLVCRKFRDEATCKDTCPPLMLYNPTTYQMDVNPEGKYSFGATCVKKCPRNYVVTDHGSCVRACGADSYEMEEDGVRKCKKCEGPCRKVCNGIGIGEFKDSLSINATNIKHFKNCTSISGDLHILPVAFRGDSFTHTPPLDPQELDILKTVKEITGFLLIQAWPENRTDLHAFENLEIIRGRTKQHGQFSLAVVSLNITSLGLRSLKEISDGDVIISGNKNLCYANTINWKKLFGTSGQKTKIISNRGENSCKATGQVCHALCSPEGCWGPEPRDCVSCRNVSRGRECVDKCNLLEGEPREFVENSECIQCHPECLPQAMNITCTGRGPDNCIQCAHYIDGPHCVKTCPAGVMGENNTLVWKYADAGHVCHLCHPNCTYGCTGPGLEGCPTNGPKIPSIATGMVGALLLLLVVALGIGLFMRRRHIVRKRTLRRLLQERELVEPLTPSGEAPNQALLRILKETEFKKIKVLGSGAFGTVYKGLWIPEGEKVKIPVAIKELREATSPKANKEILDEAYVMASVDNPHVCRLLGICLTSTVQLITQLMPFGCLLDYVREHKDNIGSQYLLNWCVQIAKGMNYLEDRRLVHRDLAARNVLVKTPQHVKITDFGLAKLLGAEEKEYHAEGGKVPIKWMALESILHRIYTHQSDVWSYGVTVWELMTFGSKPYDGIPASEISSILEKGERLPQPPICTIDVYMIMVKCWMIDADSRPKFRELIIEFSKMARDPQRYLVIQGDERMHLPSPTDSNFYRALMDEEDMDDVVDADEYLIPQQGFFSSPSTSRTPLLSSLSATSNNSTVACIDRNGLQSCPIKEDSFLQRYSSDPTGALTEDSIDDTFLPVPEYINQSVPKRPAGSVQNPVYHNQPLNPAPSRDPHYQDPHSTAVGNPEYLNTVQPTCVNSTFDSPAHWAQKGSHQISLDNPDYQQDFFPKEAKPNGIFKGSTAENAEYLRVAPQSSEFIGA
Sequence of Fibroblast growth factor receptor 1 (P11362 whole entry): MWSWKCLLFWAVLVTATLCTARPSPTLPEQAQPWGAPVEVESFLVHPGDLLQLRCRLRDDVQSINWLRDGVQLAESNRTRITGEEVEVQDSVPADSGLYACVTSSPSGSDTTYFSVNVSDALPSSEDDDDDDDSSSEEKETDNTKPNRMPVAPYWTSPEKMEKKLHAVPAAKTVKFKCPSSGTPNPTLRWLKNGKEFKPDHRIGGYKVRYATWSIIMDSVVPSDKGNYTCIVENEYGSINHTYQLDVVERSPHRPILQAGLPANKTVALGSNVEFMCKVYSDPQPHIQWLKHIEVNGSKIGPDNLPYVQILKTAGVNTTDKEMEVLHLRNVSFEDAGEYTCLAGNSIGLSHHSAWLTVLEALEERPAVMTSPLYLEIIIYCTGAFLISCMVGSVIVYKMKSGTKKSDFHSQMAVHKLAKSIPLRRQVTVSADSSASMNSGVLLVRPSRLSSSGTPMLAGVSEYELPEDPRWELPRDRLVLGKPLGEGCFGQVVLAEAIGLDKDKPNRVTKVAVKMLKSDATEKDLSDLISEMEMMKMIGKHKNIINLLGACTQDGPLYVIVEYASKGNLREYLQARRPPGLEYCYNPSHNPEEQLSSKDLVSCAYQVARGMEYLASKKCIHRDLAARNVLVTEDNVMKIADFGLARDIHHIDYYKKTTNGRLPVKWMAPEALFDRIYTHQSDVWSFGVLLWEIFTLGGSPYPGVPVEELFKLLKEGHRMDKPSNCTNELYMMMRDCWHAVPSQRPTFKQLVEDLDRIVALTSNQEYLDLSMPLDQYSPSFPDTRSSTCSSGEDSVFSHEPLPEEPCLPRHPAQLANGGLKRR
Sequence of Proto-oncogene tyrosine-protein kinase Src (P12931 2-536 limits assumed): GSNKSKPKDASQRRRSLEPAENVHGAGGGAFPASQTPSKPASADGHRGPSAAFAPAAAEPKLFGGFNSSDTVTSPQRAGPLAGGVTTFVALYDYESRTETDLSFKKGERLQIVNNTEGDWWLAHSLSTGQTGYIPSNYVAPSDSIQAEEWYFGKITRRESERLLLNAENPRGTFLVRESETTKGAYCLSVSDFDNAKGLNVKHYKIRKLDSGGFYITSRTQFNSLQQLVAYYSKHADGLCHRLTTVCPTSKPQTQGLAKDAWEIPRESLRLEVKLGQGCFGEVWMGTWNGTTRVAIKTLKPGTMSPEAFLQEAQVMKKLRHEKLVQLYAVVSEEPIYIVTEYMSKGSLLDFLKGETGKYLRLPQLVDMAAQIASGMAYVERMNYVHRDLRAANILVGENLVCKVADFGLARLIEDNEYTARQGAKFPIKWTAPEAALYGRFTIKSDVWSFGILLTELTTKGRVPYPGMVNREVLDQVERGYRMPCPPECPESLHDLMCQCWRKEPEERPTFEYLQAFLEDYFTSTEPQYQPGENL

SMILES	IC50 [1] [nM]	other results
CC(Oc1ccc2[nH]c(C(=O)c3cc4ccccc4[nH]3)cc2c1)c1ccccc1 (stereo not given)	> 30000	–
COc1cccc2cc(C(=O)c3cc4ccccc4[nH]3)[nH]c12	> 30000	–
O=C(c1cc2ccccc2[nH]1)c1cc2cc(OCC3CCCCC3)ccc2[nH]1	> 30000	–
O=C(c1cc2ccccc2[nH]1)c1cc2cc(OC(=O)c3ccccc3C(=O)c3ccccc3)ccc2[nH]1	> 30000	–
Cc1ccc2[nH]c(C(=O)c3cc4ccccc4[nH]3)cc2c1	7500	–
O=C(c1cc2ccccc2[nH]1)c1cc2cc(OCc3ccccc3)ccc2[nH]1	10000	–
O=C(c1cc2ccccc2[nH]1)c1cc2cc(OC(=O)C(c3ccccc3)c3ccccc3)ccc2[nH]1	> 30000	–
O=C(Oc1ccc2[nH]c(C(=O)c3cc4ccccc4[nH]3)cc2c1)c1cccc(Oc2ccccc2)c1	> 30000	–
O=C(c1cc2ccccc2[nH]1)c1cc2cc(OC(=O)C3CC3)ccc2[nH]1	9100	–
COc1ccc2[nH]c(C(=O)c3cc4cc(OC)ccc4[nH]3)cc2c1	10000	–
O=C(c1cc2ccccc2[nH]1)c1cc2cc(OCCCCCI)ccc2[nH]1	> 20000	–
O=C(c1cc2ccccc2[nH]1)c1cc2cc(OC(=O)c3ccccc3Cl)ccc2[nH]1	4600	–
COc1cc(C(=O)Oc2ccc3[nH]c(C(=O)c4cc5ccccc5[nH]4)cc3c2)cc(OC)c1OC	4100	–
O=C(c1cc2ccccc2[nH]1)c1cc2cc(OC(=O)c3ccccc3Oc3ccccc3)ccc2[nH]1	> 30000	–
O=C(c1cc2ccccc2[nH]1)c1cc2cc(OC(=O)C3CCC3)ccc2[nH]1	9100	–
O=C(c1cc2ccccc2s1)c1cc2ccccc2s1	> 30000	–
CC(=O)Oc1ccc2[nH]c(C(=O)c3cc4ccccc4[nH]3)cc2c1	300	IC50 [2]: > 100000 nM; IC50 [3]: 70 nM; IC50 [4]: 200 nM; IC50 [5]: 4900 nM; IC50 [6]: > 30000 nM; IC50 [7]: 100 nM; IC50 [8]: > 30000 nM; IC50 [9]: 17000 nM; IC50 [10]: 300 nM; IC50 [11]: > 100000 nM
O=C(c1cc2ccccc2[nH]1)c1cc2cc(OCCCCI)ccc2[nH]1	5000	–
COc1ccc2[nH]c(C(=O)c3cc4ccccc4o3)cc2c1	4000	–

More lines, in order of falling IC50 [1], values ahead:

IC50 [1] [nM]	SMILES	other results
3400	O=C(/C=C/c1ccccc1)Oc1ccc2[nH]c(C(=O)c3cc4ccccc4[nH]3)cc2c1	–
3200	COc1ccc(C(=O)Oc2ccc3[nH]c(C(=O)c4cc5ccccc5[nH]4)cc3c2)cc1	–
3200	CN(C)CCCOc1ccc2[nH]c(C(=O)c3cc4ccccc4[nH]3)cc2c1	–
2500	O=C(c1cc2ccccc2[nH]1)c1cc2cc(OCCN3CCOCC3)ccc2[nH]1	–
2300	CCOc1ccc2[nH]c(C(=O)c3cc4ccccc4[nH]3)cc2c1	–
2200	CC(=O)Oc1ccccc1C(=O)Oc1ccc2[nH]c(C(=O)c3cc4ccccc4[nH]3)cc2c1	–
1700	O=C(Oc1ccc2[nH]c(C(=O)c3cc4ccccc4[nH]3)cc2c1)c1ccc(-c2ccccc2)cc1	–
1300	CCOc1ccc(C(=O)Oc2ccc3[nH]c(C(=O)c4cc5ccccc5[nH]4)cc3c2)cc1	–
1200	O=C(CCc1ccccc1)Oc1ccc2[nH]c(C(=O)c3cc4ccccc4[nH]3)cc2c1	–
1100	CCCC(=O)Oc1ccc2[nH]c(C(=O)c3cc4ccccc4[nH]3)cc2c1	–
1000	COc1ccc2[nH]c(C(=O)c3cc4ccccc4s3)cc2c1	–
1000	COc1cccc(CC(=O)Oc2ccc3[nH]c(C(=O)c4cc5ccccc5[nH]4)cc3c2)c1	–
1000	O=C(Oc1ccc2[nH]c(C(=O)c3cc4ccccc4[nH]3)cc2c1)c1cccnc1	–
900	O=C(Oc1ccc2[nH]c(C(=O)c3cc4ccccc4[nH]3)cc2c1)c1ccc([N+](=O)[O-])cc1	–
900	CC(=O)OC(C(=O)Oc1ccc2[nH]c(C(=O)c3cc4ccccc4[nH]3)cc2c1)c1ccccc1 (stereo not given)	–
900	CCC(=O)Oc1ccc2[nH]c(C(=O)c3cc4ccccc4[nH]3)cc2c1	–
800	CN(C)CCOc1ccc2[nH]c(C(=O)c3cc4ccccc4[nH]3)cc2c1	–
800	O=C(Cc1cccs1)Oc1ccc2[nH]c(C(=O)c3cc4ccccc4[nH]3)cc2c1	–
800	O=C(Oc1ccc2[nH]c(C(=O)c3cc4ccccc4[nH]3)cc2c1)c1ccccc1	–
800	O=C(c1cc2ccccc2[nH]1)c1cc2cc(OCCN3CCCCC3)ccc2[nH]1	–
600	O=C(c1cc2ccccc2[nH]1)c1cc2cc(OC(=O)c3ccco3)ccc2[nH]1	–
400	O=C(Oc1ccc2[nH]c(C(=O)c3cc4ccccc4[nH]3)cc2c1)c1ccc2ccccc2n1	–
300	COc1ccc2[nH]c(C(=O)c3cc4ccccc4[nH]3)cc2c1	–
300	COc1ccc2cc(C(=O)c3cc4ccccc4[nH]3)[nH]c2c1	–
200	COCC(=O)Oc1ccc2[nH]c(C(=O)c3cc4ccccc4[nH]3)cc2c1	IC50 [2]: > 100000 nM; IC50 [3]: 4200 nM; IC50 [4]: > 10000 nM; IC50 [5]: 100 nM; IC50 [6]: > 30000 nM; IC50 [7]: 300 nM; IC50 [8]: > 30000 nM; IC50 [9]: 20400 nM; IC50 [10]: 20 nM; IC50 [11]: > 100000 nM
200	O=C(c1cc2ccccc2[nH]1)c1cc2cc(O)ccc2[nH]1	IC50 [3]: 600 nM; IC50 [4]: > 10000 nM; IC50 [5]: 200 nM; IC50 [6]: > 30000 nM; IC50 [7]: 1000 nM; IC50 [8]: > 30000 nM; IC50 [9]: > 100000 nM; IC50 [10]: 90 nM; IC50 [11]: > 30000 nM
100	CN(C)CC(=O)Oc1ccc2[nH]c(C(=O)c3cc4ccccc4[nH]3)cc2c1	IC50 [2]: > 100000 nM; IC50 [3]: 1300 nM; IC50 [4]: > 10000 nM; IC50 [5]: 100 nM; IC50 [6]: > 30000 nM; IC50 [7]: 100 nM; IC50 [8]: > 30000 nM; IC50 [9]: 15100 nM; IC50 [10]: 100 nM; IC50 [11]: 30000 nM

Source: ChEMBL document CHEMBL1135728, “Bis(1H-2-indolyl)methanones as a novel class of inhibitors of the platelet-derived growth factor receptor kinase” (J Med Chem, 2002)
